The record followed here is ChEMBL document CHEMBL4130635, “2,4-Diaminoquinazolines as Dual Toll-like Receptor (TLR) 7/8 Modulators for the Treatment of Hepatitis B Virus” (J Med Chem, 2018).

Series [1] is described as follows: Permeability of the compound in porcine LLC-PK1 cells expressing MDR1 at 1 uM by LC-MS/MS analysis. The class given is ADME, cell-based, Sus scrofa. Conditions: pig, llc-pk1, 1 µM; call rule not given here.
In series [2] the test system is Liver. The experiment in a line: Proinflammatory activity in C57BL/6J mouse liver assessed as IL-6 levels at 30 mg/kg, po by multiplex assay (reference value: 10 pg/g). Format: functional.
For series [3], the target named is T1, Toll-like receptor 7 (Homo sapiens) (UniProt Q9NYK1).
T1 sequence (whole entry): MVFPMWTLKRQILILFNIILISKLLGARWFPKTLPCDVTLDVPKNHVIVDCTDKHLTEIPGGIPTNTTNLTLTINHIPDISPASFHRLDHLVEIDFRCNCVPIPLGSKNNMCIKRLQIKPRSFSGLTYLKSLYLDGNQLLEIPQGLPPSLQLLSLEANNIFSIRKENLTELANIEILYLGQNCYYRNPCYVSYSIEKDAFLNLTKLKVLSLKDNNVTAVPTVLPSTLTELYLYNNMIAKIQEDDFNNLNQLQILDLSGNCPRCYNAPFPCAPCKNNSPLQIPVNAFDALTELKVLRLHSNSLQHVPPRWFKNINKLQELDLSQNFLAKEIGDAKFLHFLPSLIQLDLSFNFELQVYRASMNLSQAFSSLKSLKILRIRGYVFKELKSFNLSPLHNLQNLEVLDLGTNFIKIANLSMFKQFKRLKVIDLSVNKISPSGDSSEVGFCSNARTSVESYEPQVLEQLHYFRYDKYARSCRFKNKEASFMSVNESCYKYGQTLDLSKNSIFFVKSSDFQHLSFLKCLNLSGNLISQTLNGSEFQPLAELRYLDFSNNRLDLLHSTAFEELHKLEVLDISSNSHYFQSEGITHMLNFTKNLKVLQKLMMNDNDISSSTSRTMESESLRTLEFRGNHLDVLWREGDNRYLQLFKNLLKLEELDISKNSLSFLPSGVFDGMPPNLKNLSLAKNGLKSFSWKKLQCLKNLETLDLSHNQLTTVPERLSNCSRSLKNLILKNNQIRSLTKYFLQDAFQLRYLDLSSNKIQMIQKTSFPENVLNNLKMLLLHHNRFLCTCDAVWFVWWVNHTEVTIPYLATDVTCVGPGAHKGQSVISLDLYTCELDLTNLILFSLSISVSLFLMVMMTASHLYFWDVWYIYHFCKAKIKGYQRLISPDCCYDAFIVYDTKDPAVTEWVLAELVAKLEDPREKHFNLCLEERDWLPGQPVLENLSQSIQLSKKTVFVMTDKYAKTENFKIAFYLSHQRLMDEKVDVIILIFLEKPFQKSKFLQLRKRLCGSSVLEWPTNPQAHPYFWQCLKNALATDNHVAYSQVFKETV
The experiment in a line: Agonist activity at TLR7 in human PBMC assessed as suppression of HCV replicon replication in human HuH7 luc/neo cells harboring RNA encoding bicistronic expression construct comprising wild type HCV type 1b NS3-NS5B regions exposed to conditioned media from compound treated PBMCs after 24 hrs by luciferase reporter gene assay. Format: cell-based. Summed up:
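Human PBMCs were incubated with compound. Their medium was then transferred onto an HCV replicon system, so the antiviral read-out reflects interferon and cytokines the PBMCs induced. Values are reported as lowest effective concentration (LEC), averaged when determined in two or more independent experiments.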
(In general: A replicon is a self-replicating genome or part of one, used to study replication in cells.)

Series [4] in a line: AUC (0 to last) in C57BL/6J mouse liver at 3 mg/kg, po by LC-MS analysis. The class given is ADME, organism-based. The note with it: in vivo. Summed up:
(§1)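 Healthy C57BL/6 mice were dosed once by mouth at 0.3, 1, 3, 10 or 30 mg/kg in 20% HP-β-CD, in groups of 15 per dose. Three mice per group were sacrificed at 0.5, 1, 2, 4 or 7 h, and plasma and liver compound levels were measured by LC–MS. Values were rounded to whole numbers.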

Series [5] concerns Cynomolgus monkey. The series is described as follows: Effect on cytokine profile in cynomolgus monkey plasma assessed as IL-12P70 levels at 3 mg/kg, po after 24 hrs by Luminex assay (reference value: 2.17 pg/ml). The class given is functional, organism-based. Conditions: Macaca fascicularis. Put shortly:
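Healthy cynomolgus monkeys given single oral doses of 1, 3, 9 and 30 mg/kg, with a 2-week wash-out planned between doses. Systemic cytokine levels in plasma were sampled at 0.5, 1, 2, 4, 9 and 24 h postdose.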

The subject of series [6] is Liver. The series is described as follows: Proinflammatory activity in C57BL/6J mouse liver assessed as IL-1beta levels at 3 mg/kg, po by multiplex assay. The class given is functional.
Series [7] concerns Plasma. The series is described as follows: Proinflammatory activity in C57BL/6J mouse plasma assessed as IL-6 levels at 1 mg/kg, po by multiplex assay (reference value: 505 pg/ml). The class given is functional.
The next series concerns TK6. The experiment in a line: Genotoxicity in human TK6 cells by in vitro micronuleus test. The class given is toxicity, cell-based. Put shortly: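 In vitro micronucleus test in TK-6 cells.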
The nature of series [8]: Plasma concentration in C57BL/6J mouse at 30 mg/kg, po by LC-MS analysis. The class given is ADME, organism-based. The note with it: in vivo.
For series [9], the system named is Cynomolgus monkey. The series is described as follows: Activation of monocytes in cynomolgus monkey plasma assessed as upregulation of IL1Ra levels at 30 mg/kg, po after 24 hrs by Luminex assay (reference value: 320 pg/ml). Format: functional, Macaca fascicularis.
Series [10] can be described thus: AUC (0 to last) in C57BL/6J mouse plasma at 30 mg/kg, po by LC-MS analysis. Format: ADME, organism-based. Set-up: dose 30 mg/kg, time 0 - last, route oral. Summed up: as §1
The target in a further series is Cytochrome P450 3A4 (Homo sapiens, UniProt P08684). The series is described as follows: Induction of CYP3A4 (unknown origin). Format: ADME.
Series [11] is described as follows: Intrinsic clearance in mouse liver microsomes assessed per mg protein at 1 uM up to 60 mins. The class given is ADME, microsome. The note with it: read-out: CLH. On the technique in general: Liver microsomes are vesicles of endoplasmic reticulum, rich in cytochrome P450 enzymes.
Series [12] concerns Cynomolgus monkey. The experiment in a line: Induction of ISG response in cynomolgus monkey plasma assessed as upregulation of Oas1b mRNA expression at 3 mg/kg, po after 24 hrs by Fluidigm RT-qPCR analysis (reference value: 1). Format: functional, Macaca fascicularis. Summed up:
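Cynomolgus monkeys, single oral doses of 1, 3, 9 and 30 mg/kg with a planned 2-week wash-out between doses. Systemic ISG (ISG15, Mx1, OAS1) mRNA was measured by Fluidigm RT-qPCR at 1, 2, 4, 8 and 24 h postdose.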

Series [13] relates to Plasma. The experiment in a line: Effect on cytokine profile in C57BL/6J mouse plasma assessed as IL-12p70 levels at 10 mg/kg, po by multiplex assay (reference value: 560 pg/ml). Format: functional. Put shortly: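 Single oral gavage in 20% HP-β-CD to healthy C57BL/6 mice, groups of 15 at 0.3, 1, 3, 10 or 30 mg/kg. Three mice per group sacrificed at 0.5, 1, 2, 4 or 7 h. Plasma and liver cytokines by multiplex, maximum level reported, rounded to nearest multiple of 5.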

A short description of series [14]: AUC (0 to last) in cynomolgus monkey plasma at 9 mg/kg, po by LC-MS analysis. More on the design: dose 9 mg/kg, route oral, time 0 - last. The class given is ADME, organism-based, Macaca fascicularis. Put shortly:
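Healthy cynomolgus monkeys received single oral doses of 1, 3, 9 and 30 mg/kg, with a 2-week wash-out between doses. Systemic compound concentrations were measured by LC–MS at 0.25, 0.5, 1, 2, 4, 8 and 24 h postdose.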

Series [15] has as its system Plasma. The experiment in a line: Proinflammatory activity in C57BL/6J mouse plasma assessed as IL-1beta levels at 0.3 mg/kg, po by multiplex assay (reference value: 60 pg/ml). Format: functional.

The structures appear in SMILES notation.

Sequence of Cytochrome P450 3A4 (P08684 whole entry): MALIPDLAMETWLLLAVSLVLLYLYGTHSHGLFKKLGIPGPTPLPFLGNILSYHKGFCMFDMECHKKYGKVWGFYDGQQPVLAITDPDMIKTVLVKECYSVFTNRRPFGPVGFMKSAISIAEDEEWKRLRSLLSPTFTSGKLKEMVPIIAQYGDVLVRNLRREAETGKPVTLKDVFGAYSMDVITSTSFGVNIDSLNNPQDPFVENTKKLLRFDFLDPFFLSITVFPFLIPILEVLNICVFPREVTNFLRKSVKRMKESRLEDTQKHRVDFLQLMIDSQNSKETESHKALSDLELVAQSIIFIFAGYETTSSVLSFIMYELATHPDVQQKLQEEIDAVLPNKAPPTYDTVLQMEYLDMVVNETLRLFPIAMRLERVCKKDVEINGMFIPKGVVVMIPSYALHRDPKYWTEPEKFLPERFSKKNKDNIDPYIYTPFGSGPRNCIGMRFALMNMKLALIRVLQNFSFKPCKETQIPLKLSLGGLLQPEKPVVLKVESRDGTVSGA

Usually AUC(0-t) stands for exposure summed from dosing to a finite time, without extrapolation to infinity. As to `CCC[C@@H](CCO)Nc1nc(N)nc2c(F)cccc12`, the permeability result in [1] is reported as “Permeable”. Moreover, the Activity was 7555 pg/g in the series with Liver [2]; “Below limit of detection” in the series with Cynomolgus monkey [5]; 22925 pg/g in the series with Liver [6]; 1150 pg/mL with Plasma [7]; “Non-Toxic” with TK6; 2970 pg/mL in the series on Cynomolgus monkey [9]. For the same molecule, the Activity result at Cytochrome P450 3A4 was “Not Active”; in the series with Plasma [13], 630 pg/mL; in the series with Plasma [15], 50 pg/mL. Also, the MEC in series [3] was 0.25 µM. Moreover, in series [4], the AUClast was 362 ng·h/g. In series [8], this molecule returned a Cp of 35.7 ng/mL. In addition, the AUC(0-t) in series [10] was 679 ng·h/mL; in [14], 4050 ng·h/mL. Further, in series [11], the microsomal CLint at 1 µM is 100 µL/min/mg. In addition, the “fold change (FC)” value in the series on Cynomolgus monkey [12] is 265.
